Assays:
[1] = target: T1, Mineralocorticoid receptor (Rattus norvegicus) (UniProt P22199); experiment: Relative binding affinity (RBA) for mineralocorticoid receptor compared to aldosterone
T1 sequence (whole entry): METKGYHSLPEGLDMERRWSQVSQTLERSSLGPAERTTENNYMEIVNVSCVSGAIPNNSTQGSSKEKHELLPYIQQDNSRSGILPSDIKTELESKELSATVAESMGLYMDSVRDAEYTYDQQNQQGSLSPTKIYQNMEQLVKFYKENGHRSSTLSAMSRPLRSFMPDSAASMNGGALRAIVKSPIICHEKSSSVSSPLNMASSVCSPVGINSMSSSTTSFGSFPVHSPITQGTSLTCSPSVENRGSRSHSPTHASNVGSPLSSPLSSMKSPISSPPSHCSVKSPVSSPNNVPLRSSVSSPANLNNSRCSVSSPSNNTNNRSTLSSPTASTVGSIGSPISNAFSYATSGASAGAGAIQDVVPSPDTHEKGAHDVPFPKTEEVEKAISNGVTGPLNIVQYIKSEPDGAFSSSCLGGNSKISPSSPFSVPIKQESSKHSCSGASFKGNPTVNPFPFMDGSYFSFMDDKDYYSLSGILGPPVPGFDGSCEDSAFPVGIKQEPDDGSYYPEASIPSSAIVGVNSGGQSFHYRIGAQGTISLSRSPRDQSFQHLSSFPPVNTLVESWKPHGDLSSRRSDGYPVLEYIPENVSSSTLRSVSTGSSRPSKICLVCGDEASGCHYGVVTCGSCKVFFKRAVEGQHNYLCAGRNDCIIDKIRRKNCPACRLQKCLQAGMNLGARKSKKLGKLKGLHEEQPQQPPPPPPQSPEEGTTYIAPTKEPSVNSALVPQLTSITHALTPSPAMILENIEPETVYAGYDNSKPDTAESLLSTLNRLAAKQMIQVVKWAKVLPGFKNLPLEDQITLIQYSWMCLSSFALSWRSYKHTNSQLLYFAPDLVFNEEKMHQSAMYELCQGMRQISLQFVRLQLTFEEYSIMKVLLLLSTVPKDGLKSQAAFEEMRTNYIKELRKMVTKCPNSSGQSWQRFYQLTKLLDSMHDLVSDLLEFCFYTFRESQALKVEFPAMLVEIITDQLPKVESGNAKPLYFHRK

[2] = target: T2, Progesterone receptor (Rattus norvegicus) (UniProt Q63449); experiment: Relative binding affinity for progesterone receptor compared to R5020
T2 sequence (whole entry): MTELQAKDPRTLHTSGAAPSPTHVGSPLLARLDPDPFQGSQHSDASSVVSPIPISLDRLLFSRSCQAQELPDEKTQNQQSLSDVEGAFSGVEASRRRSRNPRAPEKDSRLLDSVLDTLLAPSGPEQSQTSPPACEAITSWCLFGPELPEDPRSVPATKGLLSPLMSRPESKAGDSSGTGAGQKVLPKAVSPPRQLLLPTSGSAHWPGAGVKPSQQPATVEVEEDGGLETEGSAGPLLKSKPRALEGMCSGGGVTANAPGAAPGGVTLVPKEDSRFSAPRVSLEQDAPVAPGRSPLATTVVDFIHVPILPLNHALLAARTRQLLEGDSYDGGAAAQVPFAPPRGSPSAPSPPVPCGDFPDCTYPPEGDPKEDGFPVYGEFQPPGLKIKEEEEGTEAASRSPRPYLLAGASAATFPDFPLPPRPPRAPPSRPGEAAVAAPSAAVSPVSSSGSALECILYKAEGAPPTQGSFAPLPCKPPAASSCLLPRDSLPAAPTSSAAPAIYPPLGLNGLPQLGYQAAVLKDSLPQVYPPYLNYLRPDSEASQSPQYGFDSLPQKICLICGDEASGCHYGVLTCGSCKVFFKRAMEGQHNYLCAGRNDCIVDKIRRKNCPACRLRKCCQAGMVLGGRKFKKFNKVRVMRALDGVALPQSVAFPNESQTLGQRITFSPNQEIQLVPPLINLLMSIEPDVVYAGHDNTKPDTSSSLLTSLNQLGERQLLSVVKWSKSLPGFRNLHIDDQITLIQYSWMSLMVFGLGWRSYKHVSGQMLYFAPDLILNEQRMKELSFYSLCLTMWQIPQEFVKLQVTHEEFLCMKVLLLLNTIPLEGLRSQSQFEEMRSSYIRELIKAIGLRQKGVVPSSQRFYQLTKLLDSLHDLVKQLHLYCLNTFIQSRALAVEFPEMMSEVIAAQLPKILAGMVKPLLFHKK

[3] = target: T2, Progesterone receptor (Rattus norvegicus); experiment: Tissue distribution in uterus/blood 1 hr after [18F]4 injection into estrogen-primed immature rats at normal dose; assay type: functional, tissue-based
Outline: (§1)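 Female Sprague-Dawley rats, 23 days old, primed with estradiol 5 μg s.c. in 20% ethanol/sunflower oil on two days and used 24 h later. Under ether, they received 51 μCi tracer (30 Ci/mmol) iv via the tail vein in 0.1 mL 10% ethanol/saline. Killed by decapitation at 1 h; tissues weighed and gamma-counted. Results as %ID/g or tissue ratios, mean ± SD, n = 5.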

[4] = target: T2, Progesterone receptor (Rattus norvegicus); experiment: Tissue distribution in uterus 1 hr after [18F]4 injection into estrogen-primed immature rats at low dose; assay type: functional, tissue-based
Outline: (§2)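 Estrogen-primed immature female Sprague-Dawley rats (estradiol 5 μg s.c. daily ×2, used 24 h later) were given a reduced tracer dose of 30 μCi in 0.04 mL 10% ethanol/saline, tail vein iv, under ether. Decapitated at 1 h; organs weighed and gamma-counted. Results as %ID/g or uterus/tissue ratio, mean ± SD, n = 5.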

[5] = target: T2, Progesterone receptor (Rattus norvegicus); experiment: Tissue distribution in blood 1 hr after [18F]4 injection into estrogen-primed immature rats at normal dose; assay type: functional, tissue-based; outline: as §1
[6] = target: T2, Progesterone receptor (Rattus norvegicus); experiment: Tissue distribution in bone 1 hr after [18F]-4 injection into estrogen-primed immature rats co-injected with uterine uptake blocker (ORG 2058); assay type: functional, tissue-based; conditions: Bone element
Outline: (§3)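 Blocking group: estrogen-primed immature female Sprague-Dawley rats (estradiol 5 μg s.c. ×2 days, used 24 h later). ORG 2058 18 μg was co-injected with the tracer dose iv via tail vein, 0.2 mL injection volume in 10% ethanol/saline. Killed 1 h later; tissues weighed and gamma-counted. Results as %ID/g or ratios, mean ± SD, n = 5.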

[7] = target: T2, Progesterone receptor (Rattus norvegicus); experiment: Tissue distribution in fat 1 hr after [18F]4 injection into estrogen-primed immature rats at low dose; assay type: functional, tissue-based; conditions: Adipose tissue; outline: as §2
[8] = target: T2, Progesterone receptor (Rattus norvegicus); experiment: Tissue distribution in fat 1 hr after [18F]4 injection into estrogen-primed immature rats at normal dose; assay type: functional, tissue-based; conditions: Adipose tissue; outline: as §1
[9] = target: T2, Progesterone receptor (Rattus norvegicus); experiment: Tissue distribution in fat 3 hr after [18F]4 injection into estrogen-primed immature rats; assay type: functional, tissue-based; conditions: Adipose tissue
Outline: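 Immature female Sprague-Dawley rats, estradiol-primed (5 μg s.c. in 20% ethanol/sunflower oil, two successive days, used 24 h later). Tracer (30 Ci/mmol) in 10% ethanol/saline was injected iv into the tail vein under ether anesthesia. Animals were decapitated 3 h postinjection; organs weighed and gamma-counted. %ID/g, mean ± SD, n = 5.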

[10] = target: T2, Progesterone receptor (Rattus norvegicus); experiment: Tissue distribution in kidney 1 hr after [18F]4 injection into estrogen-primed immature rats co-injected with uterine uptake blocker ([…]); assay type: functional, tissue-based; outline: as §3
[11] = target: T2, Progesterone receptor (Rattus norvegicus); experiment: Tissue distribution in muscle 1 hr after [18F]4 injection into estrogen-primed immature rats co-injected with uterine uptake blocker (ORG2058); assay type: functional, tissue-based; outline: as §3
[12] = target: T2, Progesterone receptor (Rattus norvegicus); experiment: Tissue distribution in muscle 1 hr after [18F]4 injection into estrogen-primed immature rats at low dose; assay type: functional, tissue-based; outline: as §2
[13] = target: T2, Progesterone receptor (Rattus norvegicus); experiment: Tissue distribution in kidney 1 hr after [18F]4 injection into estrogen-primed immature rats at low dose; assay type: functional, tissue-based; outline: as §2

relative binding affinity (RBA) [1] | relative binding affinity (RBA) [2] | uterus/blood ratio [3] | Injected dose/g [4] | Injected dose/g [5] | Injected dose/g [6] | Injected dose/g [7] | Injected dose/g [8] | Injected dose/g [9] | Injected dose/g [10] | Injected dose/g [11] | Injected dose/g [12] | Injected dose/g [13] | SMILES
140 | 240 | 14 | 4.06% | 0.26% | 0.6% | 3.78% | 3.53% | 1.64% | 1.28% | 0.35% | 0.464% | 1.57% | C[C@@]1(c2ccc(F)cc2)O[C@@H]2CC3C4CCC5=CC(=O)CC[C@@H]5C4CC[C@]3(C)[C@]2(C(=O)CO)O1 (stereo partly specified)
6 | 53 | 6.59 | 3.3% | 0.47% | 1.44% | 5.39% | 5.76% | 5.06% | 2.18% | 0.76% | 0.82% | 2.27% | CC(=O)[C@@]12O[C@](C)(c3ccc(F)cc3)O[C@@H]1CC1C3CCC4=CC(=O)CC[C@]4(C)C3CC[C@@]12C (stereo partly specified)

— ChEMBL document CHEMBL1126647, “Fluorine-18-labeled progestin ketals: synthesis and target tissue uptake selectivity of potential imaging agents for receptor-positive breast tumors” (J Med Chem, 1993)
